MIC90 and Activity data for one compound are collected here from ChEMBL document CHEMBL4382210, “Identification of novel benzothiopyranone compounds against Mycobacterium tuberculosis through scaffold morphing from benzothiazinones” (Eur J Med Chem, 2018).

The subject of test [1] is Mycobacterium tuberculosis. In words: Antimicrobial activity against Mycobacterium tuberculosis H37Rv after 7 days by MABA. In kind it is functional. Conditions: 168 h. The method in brief:
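Strain H37Rv or clinical isolates grown to late log phase in 7H9-ADC-TG, washed, resuspended in PBS, filtered (8 µm) and frozen. On day 7 Tween 80 and alamar blue added, read 16–24 h later (ex 530/em 590). MIC = lowest concentration giving ≥90% fluorescence reduction versus bacterium-only controls.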
For orientation: The colour change of resazurin is a common sign of viable cells or microbes.

Test [2] has as its system Mycobacterium tuberculosis. In words: Antimicrobial activity against Mycobacterium tuberculosis H37Rv infected in BALB/C mouse assessed as bacterial burden in mouse lung at 25 mg/kg, po administered via gavage treated 5 times per week for 3 weeks starting from day 10 post infection (reference value: 7.102 +/- 0.152 log10CFU). In kind it is functional.

What is called MIC90 is the lowest concentration that inhibits either 90% of growth or 90% of the strains tested, depending on the study. Lower therefore signals greater potency.

In brackets after ≈: the same amount, converted by molar mass.

As to `NNC(=O)c1ccncc1` [ISONIAZID], the MIC90 in test [1] amounted to 0.035 µg/mL (≈ 0.255 µM). Further, the Activity in test [2] is reported as 1.929 log10CFU.
